Experiment [1] addresses Calcium/calmodulin-dependent protein kinase type 1D (Homo sapiens, UniProt Q8IU85). Put plainly: Inhibition of wild-type human partial length CAMK1D (M1 to K299 residues) expressed in bacterial expression system assessed as residual enzyme activity at 200 nM after 1 hr by Kinomescan method relative to control.
In experiment [2] the test system is NCI-H1299. The experiment is described as follows: Antimigratory activity against human H1299 cells assessed as reduction in wound closure at 5 uM after 24 hrs by bright field microscopic based wound healing assay relative to control. Particulars: NCI-H1299, 24 h. Type of experiment: functional. A digest of the protocol: (§1)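 Wound healing (scratch) migration assay in H1299 cells at 1.25, 2.5 and 5.0 μM; wound closure compared with blank control groups.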

For experiment [3], the target named is T1, Epithelial discoidin domain-containing receptor 1 (Homo sapiens, UniProt Q08345). Put plainly: Binding affinity to wild type human partial length DDR1 (R565 to V876 residues) expressed in bacterial expression system after 1 hr by Kinomescan method. In short, it runs like this:
(§2)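 KINOMEscan binding; Kd determined for DDR1 and the off-target kinases DDR2, CAMK1D, CLK4 and TTK.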

Experiment [4] relates to NCI-H1299. Put plainly: Antiinvasive activity against human H1299 cells at 1.25 uM after 24 hrs by crystal violet staining based transwell assay relative to control. It counts as functional. Particulars: NCI-H1299, 24 h. A digest of the protocol:
(§3)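 H1299 NSCLC cells; transwell invasion assay over 24 h with compound at 1.25, 2.5 and 5.0 μM; invasion expressed relative to blank control.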

The target of experiment [5] is T1, Epithelial discoidin domain-containing receptor 1. The experiment is described as follows: Inhibition of human wild type partial length DDR1 (R565 to V876 residues) expressed in bacterial expression system assessed as residual enzyme activity at 200 nM after 1 hr by Kinomescan method relative to control.
Experiment [6] is filed under the species Homo sapiens. Put plainly: Selectivity index, ratio of IC50 for human recombinant His-tagged c-Kit cytoplasmic domain (544 to 976 residues) expressed in baculovirus expression system using Ser/Thr 6 peptide as substrate after 1 hr in presence of 300 uM ATP by FRET based Z'-LYTE assay to IC50 for recombinant human GST-tagged DDR1 catalytic domain (440 to 876 residues) expressed in baculovirus expression system using Fluorescein-poly GAT as substrate incubated for 1 hr in presence of ATP by LanthaScreen Eu kinase assay. In short, it runs like this: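 Ratio of c-Kit IC50 to DDR1 IC50. c-Kit was measured by FRET-based Z′-Lyte assay and DDR1 by LanthaScreen Eu kinase assay. Each IC50 is the mean of three independent experiments, with variation <20%.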
(In general: In TR-FRET formats the signal depends on donor and acceptor labels being close together.)

Experiment [7] is filed under the species Homo sapiens. Put plainly: Selectivity index, ratio of IC50 for human recombinant full length His-tagged Bcr-Abl expressed in baculovirus expression system using tyrosine-2 peptide as substrate after 1 hr in presence of […] ATP by FRET based Z'-LYTE assay to IC50 for recombinant human GST-tagged DDR1 catalytic domain (440 to 876 residues) expressed in baculovirus expression system using Fluorescein-poly GAT as substrate incubated for 1 hr in presence of ATP by LanthaScreen Eu kinase assay. A digest of the protocol: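 Ratio of Bcr-Abl IC50 to DDR1 IC50. Bcr-Abl was measured by FRET-based Z′-Lyte assay and DDR1 by LanthaScreen Eu kinase assay. Each IC50 is the mean of three independent experiments, with variation <20%.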

In experiment [8] the test system is NCI-H1299. Put plainly: Antiinvasive activity against human H1299 cells at 2.5 uM after 24 hrs by crystal violet staining based transwell assay relative to control. Type of experiment: functional. Particulars: NCI-H1299, 24 h. In short, it runs like this:
as §3

Experiment [9] has as its system NCI-H1299. Put plainly: Inhibition of colony formation in human H1299 cells assessed as reduction in number of colonies measured after 10 days by crystal violet staining based assay. Type of experiment: functional, cell-based. A digest of the protocol:
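Colony formation in H1299 cells under continuous compound treatment for 10 days; colony number quantified and IC50 derived from dose-response.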

The target of experiment [10] is T2, Discoidin domain-containing receptor 2 (Homo sapiens, UniProt Q16832).
T2 sequence (Q16832 whole entry): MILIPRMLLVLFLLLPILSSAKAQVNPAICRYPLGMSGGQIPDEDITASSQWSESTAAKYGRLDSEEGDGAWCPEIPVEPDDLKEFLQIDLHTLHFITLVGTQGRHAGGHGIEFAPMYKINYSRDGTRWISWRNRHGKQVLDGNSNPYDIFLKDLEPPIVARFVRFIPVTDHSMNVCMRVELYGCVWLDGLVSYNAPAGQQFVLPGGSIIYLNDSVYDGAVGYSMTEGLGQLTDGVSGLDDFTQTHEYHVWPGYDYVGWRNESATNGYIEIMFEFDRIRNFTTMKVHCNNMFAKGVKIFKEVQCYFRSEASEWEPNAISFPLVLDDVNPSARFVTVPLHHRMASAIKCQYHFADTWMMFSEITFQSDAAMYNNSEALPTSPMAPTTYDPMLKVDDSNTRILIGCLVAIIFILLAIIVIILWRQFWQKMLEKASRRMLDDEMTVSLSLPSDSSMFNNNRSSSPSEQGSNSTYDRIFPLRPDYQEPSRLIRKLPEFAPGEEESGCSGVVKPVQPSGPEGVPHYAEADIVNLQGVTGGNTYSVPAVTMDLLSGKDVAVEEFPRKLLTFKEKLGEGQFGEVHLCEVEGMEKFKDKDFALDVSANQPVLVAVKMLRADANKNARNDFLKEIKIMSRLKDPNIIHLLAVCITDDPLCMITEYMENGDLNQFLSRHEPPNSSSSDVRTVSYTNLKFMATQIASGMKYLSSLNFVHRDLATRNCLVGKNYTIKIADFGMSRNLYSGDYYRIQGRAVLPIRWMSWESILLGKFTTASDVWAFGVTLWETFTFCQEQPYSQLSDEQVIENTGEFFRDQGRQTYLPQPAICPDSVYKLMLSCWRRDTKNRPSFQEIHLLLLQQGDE
The experiment is described as follows: Binding affinity to wild type human partial length DDR2 (V555 to E855 residues) expressed in mammalian expression system after 1 hr by Kinomescan method. A digest of the protocol:
as §2

The subject of experiment [11] is NCI-H1299. The experiment is described as follows: Antimigratory activity against human H1299 cells assessed as reduction in wound closure at 2.5 uM after 24 hrs by bright field microscopic based wound healing assay relative to control. Type of experiment: functional. The conditions noted are these: NCI-H1299, 24 h. In short, it runs like this:
as §1

The inhibition is the drop in the measured response relative to a control, in per cent. The Kd is the free concentration of one partner at which half of the binding sites on the other are occupied at equilibrium, for simple one-to-one binding. One may read the IC50 as the concentration that inhibits the measured activity by half.

T1 sequence (Q08345 whole entry, the tested form may be a part): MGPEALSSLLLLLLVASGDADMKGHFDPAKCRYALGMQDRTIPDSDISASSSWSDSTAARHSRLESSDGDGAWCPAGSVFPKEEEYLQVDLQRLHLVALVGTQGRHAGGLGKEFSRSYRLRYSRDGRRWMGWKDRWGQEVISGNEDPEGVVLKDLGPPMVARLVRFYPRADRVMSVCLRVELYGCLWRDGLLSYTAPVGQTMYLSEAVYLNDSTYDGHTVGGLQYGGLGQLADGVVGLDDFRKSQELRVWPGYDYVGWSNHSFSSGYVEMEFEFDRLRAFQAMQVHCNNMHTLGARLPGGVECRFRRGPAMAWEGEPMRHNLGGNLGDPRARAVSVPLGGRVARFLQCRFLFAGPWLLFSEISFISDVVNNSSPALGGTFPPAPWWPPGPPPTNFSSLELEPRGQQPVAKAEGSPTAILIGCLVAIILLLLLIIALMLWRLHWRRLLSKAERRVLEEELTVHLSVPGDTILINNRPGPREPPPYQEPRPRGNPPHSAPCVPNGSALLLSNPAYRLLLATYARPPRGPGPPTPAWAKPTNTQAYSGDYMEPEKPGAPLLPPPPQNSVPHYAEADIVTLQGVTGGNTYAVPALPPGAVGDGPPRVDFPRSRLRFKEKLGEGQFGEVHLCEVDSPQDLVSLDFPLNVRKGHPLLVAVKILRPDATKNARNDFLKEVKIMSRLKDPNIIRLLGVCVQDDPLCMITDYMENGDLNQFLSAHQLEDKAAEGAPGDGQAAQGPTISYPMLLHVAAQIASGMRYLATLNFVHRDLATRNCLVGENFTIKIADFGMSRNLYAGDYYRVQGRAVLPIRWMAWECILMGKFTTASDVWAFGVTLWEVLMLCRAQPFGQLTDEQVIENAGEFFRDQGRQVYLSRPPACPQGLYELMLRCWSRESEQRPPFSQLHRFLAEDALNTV
Sequence of Calcium/calmodulin-dependent protein kinase type 1D (Q8IU85 whole entry, looked up, the tested form may be a part): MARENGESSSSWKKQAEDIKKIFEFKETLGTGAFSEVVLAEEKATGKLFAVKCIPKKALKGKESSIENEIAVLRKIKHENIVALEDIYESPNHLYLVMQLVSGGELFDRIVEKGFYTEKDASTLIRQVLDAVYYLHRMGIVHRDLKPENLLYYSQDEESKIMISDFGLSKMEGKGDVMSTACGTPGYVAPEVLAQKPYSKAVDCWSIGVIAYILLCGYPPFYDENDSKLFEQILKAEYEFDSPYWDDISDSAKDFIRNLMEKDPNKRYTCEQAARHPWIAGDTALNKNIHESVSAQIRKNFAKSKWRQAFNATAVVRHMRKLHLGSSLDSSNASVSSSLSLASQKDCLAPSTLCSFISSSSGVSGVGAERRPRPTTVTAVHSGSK

For the compound `CCc1ccc(C(=O)Nc2cc(F)cc(C(F)(F)F)c2)cc1-c1cc(C)cc(-c2cnc3cnccn23)c1`, the Activity turned out to be 0.9% in experiment [1] and 0% in experiment [5]. The inhibition at 5 µM in the experiment with NCI-H1299 [2] was found to be 84%. The values for the Kd in [3] and in experiment [10] were 0.0078 µM and 0.086 µM, respectively. The same compound had an inhibition at 1.25 µM with NCI-H1299 [4] of 17%. Besides, the Ratio IC50 in the experiment listed under Homo sapiens [6] and in the experiment listed under Homo sapiens [7] was 420 throughout. Besides, the inhibition at 2.5 µM in the experiment on NCI-H1299 [8] stood at 50%; with NCI-H1299 [11], 60%. Also, the inhibition result in the experiment with NCI-H1299 [9] was “Dose-dependent effect”. Besides, in the experiment with NCI-H1299 [9] (NCI-H1299, 240 h), the IC50 stood at 0.046 µM.

Source of the values: ChEMBL document CHEMBL4342493, “Design and Optimization of 3'-(Imidazo[1,2-a]pyrazin-3-yl)-[1,1'-biphenyl]-3-carboxamides as Selective DDR1 Inhibitors” (ACS Med Chem Lett, 2020).
